Assay: Toxicity liver stage against HepG2, at 10uM
Assay type: cell-based
Design: test concentration 10 uM, cell line HepG2-A16-CD81EGFP
Conditions: human, HepG2-A16-CD81EGFP cells; read-out: INHIBITION
Method in brief: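 Uninfected HepG2-A16-CD81EGFP cells, 3 × 10^3 per well, 1536-well, plated on prespotted compound at 10 μM final, parasite-free screening media added to match infected plates; puromycin 10 μM positive, DMSO 0.5% negative; run in parallel with 48 h PbLuc assay at 37 °C, 5% CO2; viability by CellTiter-Glo luminescence, normalized to controls.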

Compound | cytotoxicity at 10 µM
Cc1nnc(CN2CCCC2c2ccc(C(C)(C)C)cc2)o1 (centres undefined) | -8.48%
O=C1CCCC2=Nc3nonc3NC(c3ccccc3F)C12 (centres undefined) | 1.08%
Cc1ncsc1CNC(=O)N1CCN(Cc2ccccc2)C[C@H]1C | -125%
COCCNC(=O)c1cc(C(C)C)nc(N2CCCCC2)n1 | 9.04%
COCCCNCc1cc(O)c2cc(C)cc(C)c2n1 | -6.31%
Cc1nc(O)c2nnn(C[C@H]3CCCN3C(=O)c3ccc(F)cc3)c2n1 | -4.28%
Fc1ccc(CNCC2Cn3nncc3CO2)cc1 (centres undefined) | 7.31%
Cc1cc(C)n(CCN2CCC(N(C)Cc3nnc(C)n3C)C2)n1 (centres undefined) | 2.35%
O=C1CC2(CCCCC2)C(=O)N1CC(O)COCc1ccccc1F (centres undefined) | 0.611%
CN(Cc1noc(C2CC2)n1)C1CCCN(c2cccnn2)C1 (centres undefined) | -2.66%
Cc1cccc(-c2nc(N)nc3c2CN(C(=O)c2ccncn2)C3C)c1 (centres undefined) | 4.65%
COc1cccc(Cl)c1C(C(=O)O)N(C)Cc1nnc(C)o1 (centres undefined) | -23.4%
COCC(O)CNc1cncc(Br)c1 (centres undefined) | -2.52%
Cc1ccc(C(=O)N2CC[C@H]3[C@@H]2CCC(=O)N3c2ccccc2)cn1 | -112%
CC(C)C(O)C1(CNC(=O)Nc2ccc(CN3CCOC3=O)cc2)CC1 (centres undefined) | -5.09%
CN(Cc1ccccc1NCc1cscn1)C(=O)c1cccs1 | 0.503%
CC(=O)N1CCC(c2nccnc2Nc2cnccn2)CC1 | 4.51%
CN1CCc2c(c(COc3cncnc3)nn2CC2CC2)C1 | 8.61%
CCS(=O)(=O)N1CCc2nc(N3CCOCC3)nc(N(C)C)c2CC1 | 21.3%
CC(C)NC(=O)N1CCN(S(C)(=O)=O)CC2(CNC(=O)C2)C1 (centres undefined) | 8.71%
CC(C)N1CC2(CCCN(c3ncc(Cl)cc3F)C2)CCC1=O (centres undefined) | 12.2%
Cc1cnn(CC2CCCN2Cc2nnc(-c3ccccc3)o2)c1 (centres undefined) | -9.86%
O=C(NC1CCCCC1)N1CCC(n2cc3[nH]cccc-3c2=O)CC1 | -5.01%

Compound | cytotoxicity at 10 µM
CCOc1cncc(N2CCOCC2)n1 | 3.18%
Cn1cc(CNC(=O)C2CCCN(Cc3cccc(F)c3)C2)cn1 (centres undefined) | 3.44%
COCCOc1ccc(NC(=O)N2CCCC2c2ccncc2)cn1 (centres undefined) | -3.49%
COCC1CC2(CCN(c3cccc(C)n3)CC2)CN1c1ncccn1 (centres undefined) | -108%
Cc1nc(C2CCCN2Cc2ccn(C)c(=O)c2)no1 (centres undefined) | -12.9%
O=C(O)CCn1ccc(=O)c2cc(F)ccc21 | 1.09%
CC(C)N(Cc1cnn(C)c1)CC1CCCN(S(C)(=O)=O)C1 (centres undefined) | -21.4%
Cc1cc(C(=O)N2CCN(Cc3ccsc3)CC2)c(C)n1C1CC1 | -1.94%
COCC(NC(=O)NCc1sccc1C)c1ccco1 (centres undefined) | -3.25%
O=C(CCc1ccsc1)NCC1CCN(c2ccccc2)C1 (centres undefined) | 21.1%
c1csc(CN2CCCC3(COCCN(Cc4c[nH]nn4)C3)C2)c1 (centres undefined) | 5.1%
O=C1CCCc2occ(C(=O)N3CCCC(O)(CO)C3)c21 (centres undefined) | -10.1%
Cc1c(C)c2c(c(C)c1O)CC[C@](C)(C(=O)O)O2 [(R)-TROLOX] | -1.69%
CCc1ncnc2c1CCN(S(=O)(=O)CC)CC2 | -105%
CC(C)CN1CCCn2nc(CNC(=O)Cc3cccc(O)c3)cc2C1 | 4.69%
Cc1ccc(C(=O)N2CCC3(CC2)c2ccccc2[C@@H](N)[C@@H]3O)cc1F | -0.685%
CC(O)CN1CCC(CNCc2cccc(Cl)c2)CC1 (centres undefined) | -23.8%
c1cncc(CN2CCOC(c3ncn4c(C5CC5)cccc34)C2)c1 (centres undefined) | 1.79%
Cc1nc(C2CCN(C(=O)c3ccnn3C)CC2)c2sccn12 | -10.7%
CC(C)c1nc(CNc2ccc(N3CCC(CO)CC3)cn2)cs1 | -2.6%
COc1cc(Oc2ccc(C(N)=O)cn2)ccc1CN1CCCC1 | -0.398%
CCOCc1cccc(NCc2c[nH]nc2-c2cccnc2)c1 | -3.9%
CSCCC(=O)N1CCC(CCC(=O)NCC2CCCO2)CC1 (centres undefined) | 10.7%

Compound | cytotoxicity at 10 µM
CN(C(=O)c1cccc2[nH]ncc12)C1CCN(c2ccccn2)CC1 | 7.31%
CCC1CN(CC(=O)NC2(C#N)CCCC2)CCN1CCOC (centres undefined) | 4.56%
N#Cc1ccsc1NC(=O)CN1CCOC(Cn2cccn2)C1 (centres undefined) | -5.66%
CN(Cc1ccc(N(C)C)cc1)C(=O)CSc1ccc(Br)cc1 | 45.6%
O=C(CN1CCc2sccc2C1)Nc1ccnc2ccnn12 | 46.8%
CN(C)C(=O)CC1CCOc2ccccc21 (centres undefined) | 4.17%
COc1ccc(-c2cn(CCn3c(C)cc(C)nc3=O)nn2)cn1 | 6.05%
CCCc1cc(=O)[nH]c(-c2cccc(CN3CCN4CCCC4C3)c2)n1 (centres undefined) | -15.2%
COc1ccc2c3c1CN(C(=O)N(C)C)CC3=CC(C)(C)CO2 | 5.21%
Cc1nc2c(c(C)c1CC(=O)Nc1ccccc1F)c(=O)[nH]n2C | 0.177%
Cc1ccsc1C(=O)N1CCN(Cc2cscn2)CC1 | -12%
CCC[C@H]1CN(c2nccc(OC)n2)C[C@@H]1NC(=O)C1CCOCC1 | -142%
Cc1ccc2nc(C(=O)N3C[C@@H](C(=O)O)[C@H](c4ccccc4)C3)cn2c1 | 5.96%
NC(=O)NC(=O)CNC1(c2ccc(Cl)cc2)CCCC1 | 15.7%
O=C(NCCc1nnc2n1CCC2)N1CCC2(CCCCC2)C1 | 14.7%
CC(=O)NCC(=O)N1CCC2(CC1)C(=O)N(CC1CC1)c1ccccc12 | -4.1%
CN(Cc1ccccc1)CC1CC2(CO1)CN(c1nncs1)C2 (centres undefined) | 13.7%
CCn1c(C)cc(C(=O)NCc2cccc(S(=O)(=O)NC)c2)c1C | -6.43%
COc1ccccc1CN(C)c1nc2c(cnn2C)c(=O)[nH]1 | 40.6%
O=C(NCC1=CCCCC1)C(c1cccnc1)N1CCOCC1 (centres undefined) | -8.4%
CN1CCCC(c2cccc(CCC(N)=O)n2)C1 (centres undefined) | 2.9%
CN(C)C1CCC2(CCN(Cc3nccn3C)CC2)c2ccccc21 (centres undefined) | 5.64%
Cc1cccc(CN2C(=O)CCC23CCN(Cc2ccoc2)CC3)n1 | 2.82%

Compound | cytotoxicity at 10 µM
CN(C)c1ccc(-c2noc([C@@H]3CCCN3)n2)cn1 | 1.73%
Cc1cccc(Nc2c(C#N)c(=O)n(C)c(=O)n2C)c1 | -7.48%
CNc1cc(C2CCCN(Cc3ccccc3OCC(=O)O)C2)ccn1 (centres undefined) | -24.8%
Cc1nncn1CCNC(=O)C1SCCc2sccc21 (centres undefined) | 2.96%
COc1cccc(CNC2CCc3ccc(C)cc32)n1 (centres undefined) | 4.37%
CCn1c(C)nnc1SCCNc1cc(OC)ncn1 | 5.87%
COc1cc(C)c(CNC(C)c2nc(C)cs2)cc1OC (centres undefined) | 2.58%
CCOc1ccc(C(F)(F)F)cc1NC(=O)N1CCC(C(N)=O)CC1 | 0.425%
COC(=O)C1CCCCN1C(=O)c1ccc(N(C)C)cc1F (centres undefined) | 5.97%
COCCOCC(=O)Nc1ccnn1-c1ccc(Cl)cc1 | -11.6%
O=C(CCCn1cccn1)N1CCCC(n2cncn2)C1 (centres undefined) | 6.61%
COc1cc(CNCc2ccco2)ccc1OCCO | 3.35%
CN(C)c1ncccc1CNC(=O)N(Cc1ccccc1F)C1CC1 | 2.6%
Cc1occc1C(=O)N1CCC2(CCCN(Cc3cccs3)C2)C1 (centres undefined) | 4.3%
CCCNC(=O)C1CCCN(c2ccc3nncn3n2)C1 (centres undefined) | 10.7%
Cc1nc(N2CCOc3ccc(CO)cc3C2)c2c(C)noc2n1 | 2.18%
Cc1ccc(N2CC[C@@H]3[C@@H]2CCN3C(=O)Cc2cccs2)nn1 | -99.8%
c1cnc2nc(N3CCCC3c3nnc4n3CCCCC4)ccc2n1 (centres undefined) | 4.21%
CSc1ncc(C(=O)NCc2cc3n(n2)CCCN(CC(C)C)C3)cn1 | 5.89%
CCc1nc(CN(C)C2CCN(CC(=O)N(C)C)C2)no1 (centres undefined) | -16.7%
CN(CC1(CO)CCC1)C(=O)c1cc(COc2ccccc2F)[nH]n1 | 12.1%
O=c1oc(-c2cccs2)nn1CC1(O)CCCCC1 | 8.52%
Cn1cnc2c1C(COCC1CCOCC1)CN(c1ncccn1)C2 (centres undefined) | -74.1%

Compound | cytotoxicity at 10 µM
Cc1nonc1CN(C)CC1(O)CCCN(CCC2CCCCC2)C1=O (centres undefined) | 49.4%
CNC(=O)c1cccc(CCNC(=O)N2CCc3ccccc3C2)c1 | 6.72%
COc1ccc(CNC(=O)N2CCN(CC(O)C3CC3)CC2)cc1 (centres undefined) | 7.11%
CCCOC1CCCN(C(=O)c2cnc(-c3csc(C)n3)nc2O)C1 (centres undefined) | -1.97%
CCC(=O)N1CCN(C(=O)Nc2ccccc2-c2cccs2)CC1 | -3.21%
COc1nccnc1-c1cc(NC2CCCC2)nc2[nH]ccc12 | 1.97%
CC(C)[C@H]1COC(=O)N1Cc1nncn1C(C)C | -9.17%
Cn1cc(CN(CC2(O)CCNC2)C2CCCCC2)cn1 (centres undefined) | 17.8%
Cc1ccccc1CN(CCN(C)C)Cc1ccccc1C(=O)O | -1.97%
Cc1nc2cc(C3CCN(Cc4ccccc4F)C3)nn2c(O)c1C (centres undefined) | 5.52%
CCOc1cc(CNCCCn2ccnc2)cc(Cl)c1OCC | 1.82%
Cc1ccc(NC(=O)C2CSCN2C(=O)c2cnccn2)c(C)c1 (centres undefined) | -8.6%
Cn1nccc1-c1ccc2nc(C3CCNCC3)nn2c1 | 10.3%
Cn1nc(COCC2CC2)c2c1CN(CC1CC1)CC2 | 13.8%
c1cc(CN2CCO[C@@H]3CNC[C@@H]32)co1 | 6.71%
CCOCCCNc1ncc(-c2onc(C)c2C)c(-c2ccco2)n1 | 10.2%
c1ccc2sc(N3CCN(c4ncnc5c4CCC5)CC3)nc2c1 | 56.7%
N#Cc1ccc(NCCNc2ccc(C(F)(F)F)cn2)nc1 | 73%
COCc1nc2cc(NCc3ncc[nH]3)ccc2o1 | -4.52%
NC(=O)N1CCCC(C(=O)NCc2ccccc2OC(F)(F)F)C1 (centres undefined) | 1.01%
O=C1CC(c2ccsc2)c2c(n(C3CCOCC3)[nH]c2=O)N1 (centres undefined) | 0.847%
CS(=O)(=O)CCCN(CCCO)C1CCc2ccccc21 (centres undefined) | -10.4%

— ChEMBL document CHEMBL4513216, “Probing the Open Global Health Chemical Diversity Library for Multistage-Active Starting Points for Next-Generation Antimalarials” (ACS Infect Dis, 2020)
